Source: ChEMBL document CHEMBL1240333, “Surveying polypeptide and protein domain conformation and association with FlAsH and ReAsH” (Nat Chem Biol, 2007)
pKd: −log10 of the molar value. Calls of active or inactive are those of the source. No cut-off for these calls is given here. Peptide text beside a SMILES is read from it.

What was measured:
[1] = target: T1, Transcription factor Jun (Homo sapiens, UniProt P05412); assay: Binding affinity to wild-type c-Jun homodimer at by circular dichroism spectroscopy
[2] = target: T1, Transcription factor Jun; assay: Binding affinity to c-Jun homodimer containing bipartite tetracysteine motif at 25 nM
How it was run: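 Fluorescence titration: 25 nM FlAsH or ReAsH titrated with increasing synthetic peptide or protein domain in 100 mM Tris-HCl pH 7.8 with 3.5 mM TCEP, 1 mM EDT, 1 mM EDTA. Emission read at 530 ± 12.5 nm (FlAsH) or 630 ± 17.5 nm (ReAsH) after reaching equilibrium, tracked over time. Apparent Kd taken from intensity versus concentration. Points are means of ≥3 independent titrations ± s.d.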

[3] = target: T1, Transcription factor Jun; assay: Binding affinity to c-Jun homodimer containing bipartite tetracysteine motif at 100 nM
[4] = target: T1, Transcription factor Jun; assay: Binding affinity to wild type c-Jun homodimer by circular dichroism spectroscopy

T1 sequence (P05412 whole entry): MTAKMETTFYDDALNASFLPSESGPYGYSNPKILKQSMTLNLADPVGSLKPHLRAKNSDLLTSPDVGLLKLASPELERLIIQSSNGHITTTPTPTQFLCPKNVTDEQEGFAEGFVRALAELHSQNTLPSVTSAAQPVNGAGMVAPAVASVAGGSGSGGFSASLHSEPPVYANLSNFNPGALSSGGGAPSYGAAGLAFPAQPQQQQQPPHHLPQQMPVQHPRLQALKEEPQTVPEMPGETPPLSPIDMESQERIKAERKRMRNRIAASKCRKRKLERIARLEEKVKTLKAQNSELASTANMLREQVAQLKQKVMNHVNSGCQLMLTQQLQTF

- pKd [1]: 5.00
- Activity [2]: Active
- Activity [3]: Active
- Activity [4]: inactive
Compound: CC[C@H](C)[C@H](NC(=O)[C@H](CCCNC(=N)N)NC(=O)[C@H](Cc1c[nH]c2ccccc12)NC(C)=O)C(=O)N[C@@H](C)C(=O)N[C@@H](CCCNC(=N)N)C(=O)N[C@@H](CC(C)C)C(=O)N[C@@H](CCC(=O)O)C(=O)N[C@@H](CCC(=O)O)C(=O)N[C@@H](CCCCN)C(=O)N[C@H](C(=O)N[C@@H](CCCCN)C(=O)N[C@H](C(=O)N[C@@H](CC(C)C)C(=O)N[C@@H](CCCCN)C(=O)N[C@@H](C)C(=O)N[C@@H](CCC(N)=O)C(=O)N[C@@H](CC(N)=O)C(=O)N[C@@H](CO)C(=O)N[C@@H](CCC(=O)O)C(=O)N[C@@H](CC(C)C)C(=O)N[C@@H](C)C(=O)N[C@@H](CO)C(=O)N[C@H](C(=O)N[C@@H](C)C(=O)N[C@@H](CC(N)=O)C(=O)N[C@@H](CCSC)C(=O)N[C@@H](CC(C)C)C(=O)N[C@@H](CCCNC(=N)N)C(=O)N[C@@H](CCC(=O)O)C(=O)N[C@@H](CCC(N)=O)C(=O)N[C@H](C(=O)N[C@@H](C)C(=O)N[C@@H](CCC(N)=O)C(=O)N[C@@H](CC(C)C)C(=O)N[C@@H](CCCCN)C(=O)N[C@@H](CCC(N)=O)C(=O)N[C@@H](CCCCN)C(=O)N[C@H](C(=O)N[C@@H](CS)C(=O)N[C@@H](CS)C(N)=O)C(C)C)C(C)C)[C@@H](C)O)[C@@H](C)O)C(C)C (Ac-WRIARLEEKVKTLKAQNSELASTANMLREQVAQLKQKVCC-NH2)
